The test is described as follows: HIF pathway activation under zinc exposure, dose response, mechanism study for HIF pathway activator project, U2OS HRE-luc cells, zinc medium, dry powder (AID 504324). The note with it: U2OS HRE-luciferase reporter, zinc medium, luminescence; at 38 µM (top of the series). In short, it runs like this: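 assay system = human osteosarcoma U2OS cells stably expressing 3×HRE-driven luciferase reporter | medium = phenol red-free DMEM with FBS and 50 µM zinc | compound = 8-point, 3-fold compound series | schedule = cells plated 24 h before dosing, compound exposure 24 h, 37 °C | measured by = luciferase luminescence, Steady-Glo reagent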
Background: Reporter assays use an easily measured gene product as a stand-in for the process of interest.

Where “and” joins values, the source holds several entries; their conditions need not be identical. Equal entries are not always repeated. Calls of active or inactive are those of the source.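 Rule for the calls: active = compounds lowering the signal whose fitted half-maximal concentration is at most ten times their top tested dose; inconclusive = flat curve with a 30 to 70% drop, or poor fit; inactive = rising signal, flat curve, or potency beyond limit.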

In the case of `O=C(NCc1ccccc1)c1cc(-c2ccccc2)on1`, the activity change, negative = decrease is 64% (inactive). As for `CC(C)(C)CCNC(=O)c1cc(-c2ccccc2)on1`, the figure is 651% (inactive); as for `O=C(NCC1CCCCC1)c1cc(-c2ccccc2)on1`, 158% (inactive). On to `Cc1ccccc1CNc1nc(-c2ccccn2)nnc1-c1ccccc1`, for which the activity change, negative = decrease is 5380% (inactive). For `Cn1c(NC(=O)c2cc(-c3ccccc3)on2)nc2ccccc21`, the activity change, negative = decrease is -2.21% (inactive). The value for `O=C(Nc1cnc2ccccc2c1)c1cc(-c2ccccc2)on1` was 17.3% (inactive); that for `COc1cccc(CNc2nc(-c3ccccn3)nnc2-c2ccccc2)c1` was 4540% (inactive). As to `O=C(c1cc(-c2ccccc2)on1)N1CCC(CO)CC1`, the activity change, negative = decrease was 14.3% (inactive).

For `O=C(Nc1nc2ccccc2s1)c1cc(-c2ccccc2)on1`, the activity change, negative = decrease was 12.6% (inactive). As for `CCCCNC(=O)c1cc(-c2ccccc2)on1`, the activity change, negative = decrease was 1050% (inactive). The value for `Cc1ccc(Nc2nc(-c3ccccn3)nnc2-c2ccccc2)cn1` was 2240% (inactive); that for `Oc1ccc(CN2CCc3ccccc3C2)c2cccnc12` was -77.2% (inactive) and 47.2% (inactive); that for `Cc1cccc(CNC(=O)c2cc(-c3ccccc3)on2)c1` was -6.77% (inactive). As to `Cc1cccc(NC(=O)c2cc(-c3ccccc3)on2)n1`, the activity change, negative = decrease was 39.8% (inactive). The value for `COc1ccc(CNc2nc(-c3ccccn3)nnc2-c2ccccc2)cc1` was 5130% (inactive). As for `OCCCNc1nc(-c2ccccn2)nnc1-c1ccccc1`, the figure is 3730% (inactive); as for `c1ccc(-c2cccc(CNc3nc(-c4ccccn4)nnc3-c3ccccc3)c2)cc1`, 4810% (inactive); as for `C[C@@H](Nc1nc(-c2ccccn2)nnc1-c1ccccc1)C1CCCCC1`, 4780% (inactive). With `c1ccc(-c2nnc(-c3ccccn3)nc2NCCCN2CCOCC2)cc1`, the activity change, negative = decrease is 5050% (inactive). As for `O=C(NCCCO)c1cc(-c2ccccc2)on1`, the figure is 811% (inactive); as for `O=C(c1cc(-c2ccccc2)on1)N1CCc2cccnc21`, 44% (inactive); as for `c1ccc(-c2cnc(Nc3nc(-c4ccccn4)nnc3-c3ccccc3)s2)cc1`, 44.9% (inactive). For `O=C(Nc1nc(-c2ccccc2)cs1)c1cc(-c2ccccc2)on1`, the activity change, negative = decrease was -11.2% (inactive). Consider `O=C(NCC1CC1)c1cc(-c2ccccc2)on1`, for which the activity change, negative = decrease is 798% (inactive).

Take `O=C(NCCCN1CCOCC1)c1cc(-c2ccccc2)on1`: the activity change, negative = decrease was 1480% (inactive). The value for `O=C(Nc1ccc2ccccc2n1)c1cc(-c2ccccc2)on1` was 22.8% (inactive); that for `CN(C)CCNC(=O)c1cc(-c2ccccc2)on1` was 31.3% (inactive). As for `c1ccc(CCNc2nc(-c3ccccn3)nnc2-c2ccccc2)cc1`, the activity change, negative = decrease is 4750% (inactive). `Oc1ccc(CN2CCC(Cc3ccccc3)CC2)c2cccnc12`: the activity change, negative = decrease is 27.6% (inactive). As for `Cn1c(-c2ccccc2)cnc1NC(=O)c1cc(-c2ccccc2)on1`, the activity change, negative = decrease is 19% (inactive). `O=C(c1cc(-c2ccccc2)on1)N1CCC(N2CCOCC2)CC1`: the activity change, negative = decrease is -1.04% (inactive). With `O=C(NCCN1CCCCC1)c1cc(-c2ccccc2)on1`, the activity change, negative = decrease is 56.5% (inactive).

As to `c1ccc(-c2csc(Nc3nc(-c4ccccn4)nnc3-c3ccccc3)n2)cc1`, the activity change, negative = decrease was 315% (inactive). Regarding `O=C(c1cc(-c2ccccc2)on1)N1CCC(N2CCCC2)CC1`, the activity change, negative = decrease is 6.15% (inactive). On to `O=C(Nc1ncc(-c2ccccc2)o1)c1cc(-c2ccccc2)on1`, for which the activity change, negative = decrease was 18.1% (inactive). Turning to `c1ccc(-c2nnc(Nc3nc(-c4ccccn4)nnc3-c3ccccc3)s2)cc1`, the activity change, negative = decrease is 161% (inactive). On to `c1ccc(-c2nnc(-c3ccccn3)nc2NCC2CC2)cc1`, for which the activity change, negative = decrease was 5580% (inactive). As for `O=C(c1cc(-c2ccccc2)on1)N1CCN(c2ccncc2)CC1`, the figure is -13.1% (inactive); as for `CC(C)(C)c1ccc(CNc2nc(-c3ccccn3)nnc2-c2ccccc2)cc1`, 3790% (inactive); as for `O=C(NC1Cc2ccccc2C1)c1cc(-c2ccccc2)on1`, 146% (inactive).

On to `O=C(NCCCCO)c1cc(-c2ccccc2)on1`, for which the activity change, negative = decrease was 1710% (inactive). Take `c1ccc(-c2nnc(-c3ccccn3)nc2NCC2CCOCC2)cc1`: the activity change, negative = decrease was 3680% (inactive). As for `c1ccc(-c2nnc(-c3ccccn3)nc2NCCN2CCOCC2)cc1`, the figure is 3780% (inactive); as for `Clc1cccc(CNc2nc(-c3ccccn3)nnc2-c2ccccc2)c1`, 4600% (inactive); as for `c1ccc(-c2nnc(-c3ccccn3)nc2N2CCC(c3ccccc3)C2)cc1` (stereo unspecified), 5380% (inactive). `O=C(NC1CCc2ccccc2C1)c1cc(-c2ccccc2)on1` (stereo unspecified): the activity change, negative = decrease is -9.29% (inactive). With `CC(Nc1nc(-c2ccccn2)nnc1-c1ccccc1)c1ccccc1` (stereo unspecified), the activity change, negative = decrease was 4380% (inactive).

Turning to `OCC1CCN(Cc2ccc(O)c3ncccc23)CC1`, the activity change, negative = decrease is 29.9% (inactive). The value for `c1ccc(-c2ccc(CNc3nc(-c4ccccn4)nnc3-c3ccccc3)cc2)cc1` was 3920% (inactive); that for `CC(C)(C)CCNc1nc(-c2ccccn2)nnc1-c1ccccc1` was 7490% (inactive) and 6820% (inactive); that for `O=C(Nc1cn2ccccc2n1)c1cc(-c2ccccc2)on1` was 41.5% (inactive). The value for `C[C@H](Nc1nc(-c2ccccn2)nnc1-c1ccccc1)C1CCCCC1` was 5570% (inactive).

For the compound `c1ccc(-c2nnc(-c3ccccn3)nc2NCC2CCCCC2)cc1`, the activity change, negative = decrease is 8340% (inactive).

For the compound `Cc1ccc(NC(=O)c2cc(-c3ccccc3)on2)cn1`, the activity change, negative = decrease is 21.6% (inactive).

As to `Cc1ccc(CNc2nc(-c3ccccn3)nnc2-c2ccccc2)cc1C`, the activity change, negative = decrease is 4550% (inactive).

`Cc1cccc(CNc2nc(-c3ccccn3)nnc2-c2ccccc2)c1`: the activity change, negative = decrease was 6280% (inactive). As for `Oc1ccc(CN2CCC3CCCCC3C2)c2cccnc12` (stereo unspecified), the figure is 916% (inactive); as for `O=C(NCCN1CCOCC1)c1cc(-c2ccccc2)on1`, 1440% (inactive). The value for `O=C(NCCCn1ccnc1)c1cc(-c2ccccc2)on1` was 1800% (inactive). As for `C[C@@H](Nc1nc(-c2ccccn2)nnc1-c1ccccc1)c1ccccc1`, the figure is 4300% (inactive). Consider `Cc1ccc(CNC(=O)c2cc(-c3ccccc3)on2)cc1`, for which the activity change, negative = decrease was 10.4% (inactive). As for `c1ccc(CNc2nc(-c3ccccn3)nnc2-c2ccccc2)cc1`, the figure is 5410% (inactive); as for `Cn1c(-c2ccccc2)cnc1Nc1nc(-c2ccccn2)nnc1-c1ccccc1`, 210% (inactive). Regarding `CC1CN(Cc2ccc(O)c3ncccc23)CC(C)O1` (stereo unspecified), the activity change, negative = decrease was 4.72% (inactive). On to `O=C(Nc1ncc2ccccc2n1)c1cc(-c2ccccc2)on1`, for which the activity change, negative = decrease was 152% (inactive). The value for `c1ccc(-c2nnc(-c3ccccn3)nc2N2CCC(C3CCCCC3)C2)cc1` (stereo unspecified) was 4900% (inactive); that for `N#CC1(c2ccccc2)CCN(Cc2ccc(O)c3ncccc23)CC1` was 208% (inactive).

For `Cc1cccc(Nc2nc(-c3ccccn3)nnc2-c2ccccc2)n1`, the activity change, negative = decrease was 4620% (inactive). As for `CN1CCN(c2nc(-c3ccccn3)nnc2-c2ccccc2)CC1`, the figure is 1500% (inactive); as for `C=CCNc1nc(-c2ccccn2)nnc1-c1ccccc1`, 5230% (inactive). Consider `c1ccc(-c2nnc(-c3ccccn3)nc2N2CCN(c3ccncc3)CC2)cc1`, for which the activity change, negative = decrease is 4830% (inactive). As to `c1ccc(-c2nnc(-c3ccccn3)nc2NCc2cccnc2)cc1`, the activity change, negative = decrease was 3620% (inactive).

Regarding `c1ccc(-c2nnc(-c3ccccn3)nc2N2CCC(N3CCOCC3)CC2)cc1`, the activity change, negative = decrease was 4120% (inactive).

Regarding `Cc1ccc(CNc2nc(-c3ccccn3)nnc2-c2ccccc2)cc1`, the activity change, negative = decrease was 6080% (inactive).

As to `c1ccc(-c2nnc(-c3ccccn3)nc2NCCc2ccccn2)cc1`, the activity change, negative = decrease is 4700% (inactive). As for `OCC1CCN(c2nc(-c3ccccn3)nnc2-c2ccccc2)CC1`, the figure is 1330% (inactive). The value for `O=C(Nc1nnc(-c2ccccc2)s1)c1cc(-c2ccccc2)on1` was 6.48% (inactive); that for `Cc1ccccc1CNC(=O)c1cc(-c2ccccc2)on1` was 25.4% (inactive); that for `c1ccc(-c2nnc(-c3ccccn3)nc2NCc2ccccn2)cc1` was 3330% (inactive).

Turning to `CN1CCN(C(=O)c2cc(-c3ccccc3)on2)CC1`, the activity change, negative = decrease was 13.1% (inactive). As for `Oc1ccc(CNC2Cc3ccccc3C2)c2cccnc12`, the figure is 314% (inactive).

(Values after PubChem BioAssay AID504324 (Broad Institute, 2011).)
